In ChEMBL document CHEMBL1155359 (Bioorg Med Chem Lett, 2009):

These compounds were tested against T1, Voltage-gated inwardly rectifying potassium channel KCNH2 (Homo sapiens, UniProt Q12809) (assay: (§1) Inhibition of human ERG in L929 cells at 10 uM by whole cell patch-clamp assay). Settings: not given; call rule not given here.
T1 sequence (Q12809 whole entry): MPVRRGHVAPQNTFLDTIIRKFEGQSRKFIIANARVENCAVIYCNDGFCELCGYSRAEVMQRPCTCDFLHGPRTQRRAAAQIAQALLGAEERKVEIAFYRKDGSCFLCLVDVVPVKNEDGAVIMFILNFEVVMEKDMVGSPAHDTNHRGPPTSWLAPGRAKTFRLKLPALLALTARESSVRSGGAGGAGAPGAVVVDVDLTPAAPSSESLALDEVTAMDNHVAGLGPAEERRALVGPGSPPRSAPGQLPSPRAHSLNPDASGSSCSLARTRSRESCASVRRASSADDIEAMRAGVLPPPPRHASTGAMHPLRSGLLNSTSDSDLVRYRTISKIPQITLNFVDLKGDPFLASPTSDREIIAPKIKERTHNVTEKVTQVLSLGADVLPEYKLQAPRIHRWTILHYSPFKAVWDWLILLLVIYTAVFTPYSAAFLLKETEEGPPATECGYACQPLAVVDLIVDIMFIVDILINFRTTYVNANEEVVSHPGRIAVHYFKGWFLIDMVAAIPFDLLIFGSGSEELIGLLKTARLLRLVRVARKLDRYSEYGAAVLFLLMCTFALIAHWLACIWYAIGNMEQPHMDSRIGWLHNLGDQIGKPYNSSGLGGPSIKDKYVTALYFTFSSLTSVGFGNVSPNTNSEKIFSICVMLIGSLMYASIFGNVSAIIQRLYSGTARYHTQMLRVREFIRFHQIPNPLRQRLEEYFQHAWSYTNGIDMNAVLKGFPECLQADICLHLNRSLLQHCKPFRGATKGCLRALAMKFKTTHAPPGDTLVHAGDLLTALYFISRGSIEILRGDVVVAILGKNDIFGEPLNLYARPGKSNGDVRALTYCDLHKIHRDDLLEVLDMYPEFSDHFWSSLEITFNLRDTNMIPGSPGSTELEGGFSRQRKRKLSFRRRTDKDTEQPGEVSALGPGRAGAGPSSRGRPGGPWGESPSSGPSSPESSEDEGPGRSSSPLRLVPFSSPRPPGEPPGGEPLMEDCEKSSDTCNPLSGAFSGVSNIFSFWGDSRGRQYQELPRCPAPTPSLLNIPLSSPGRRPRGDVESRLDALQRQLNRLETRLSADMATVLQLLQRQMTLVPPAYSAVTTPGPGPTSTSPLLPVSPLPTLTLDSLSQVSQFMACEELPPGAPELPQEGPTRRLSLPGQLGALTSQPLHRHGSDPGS
With `O=C(O)c1ccc(CCCCN2CCC(C(O)(c3ccccc3)c3ccccc3)CC2)cc1` the IC50 was 11000 nM.

These compounds were tested against hERG (KCNH2) (Homo sapiens, UniProt Q12809) (assay: as §1). Settings: human, L929 cells expressing human ERG.
Sequence of hERG (KCNH2) (Q12809 whole entry): as above
`COC(=O)c1ccc(CCCCN2CCC(C(O)(c3ccccc3)c3ccccc3)CC2)cc1` showed an inhibition at 10 µM of 100%. `Cc1ccc(CCCCN2CCC(CO)CC2)cc1` showed an inhibition at 10 µM of 54%. `Cc1ccc(CCCCC2CCC(C(O)(c3ccccc3)c3ccccc3)CC2)cc1` (stereo not given) gave an inhibition at 10 µM of 35%. For `Cc1ccc(CCCCN2CCCCC2)cc1`, the inhibition at 10 µM was 71%. For `CC1CCC(CCCCN2CCC(C(O)(c3ccccc3)c3ccccc3)CC2)CC1` (stereo not given), the inhibition at 10 µM was 85%. With `Cc1ccc(CN2CCC(C(O)(c3ccccc3)c3ccccc3)CC2)cc1` the inhibition at 10 µM was 100%. Compound `Cc1ccc(CCN2CCC(C(O)(c3ccccc3)c3ccccc3)CC2)cc1` has an inhibition at 10 µM of 100%. `Cc1ccc(CCCC(=O)N2CCC(C(O)(c3ccccc3)c3ccccc3)CC2)cc1` was tested, and the inhibition at 10 µM was 11%. `Cc1ccc(CCCCN2CCC(C(O)c3ccccc3)CC2)cc1` (stereo not given) was tested, and the inhibition at 10 µM was 97%.

Same assay, conditions: human, l929
With `O=C(O)c1ccc(CCCCN2CCC(C(O)(c3ccccc3)c3ccccc3)CC2)cc1` the inhibition at 10 µM was 56%.

What follows are compounds tested on Cavia porcellus (assay: Cardiovascular toxicity in Hartley guinea pig assessed as QTc prolongation at 100 mg/kg, iv after 30 mins by ECG). Settings: in vivo, 0.5 h.
Format: organism-based
Parameters: dose 100 mg/kg, route intravenous
`CC(C)(C(=O)O)c1ccc(C(O)CCCN2CCC(C(O)(c3ccccc3)c3ccccc3)CC2)cc1` (racemic) [FEXOFENADINE] was tested, and the MED was over 100 mg/kg.

What follows are compounds tested on Cavia porcellus (assay: Antihistamine activity in iv dosed Hartley guinea pig assessed as inhibition of histamine-induced bronchoconstriction pretreated before histamine challenge). Settings: not given.
Format: functional
Method in brief: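 Guinea pig in vivo antihistamine test; potency is reported as an ED50 in mg/kg.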
In the case of `O=C(O)c1ccc(CCCCN2CCC(C(O)(c3ccccc3)c3ccccc3)CC2)cc1`, the ED50 is reported as 0.1 mg/kg. `Cc1ccc(CCCCN2CCC(C(O)(c3ccccc3)c3ccccc3)CC2)cc1` was tested, and the ED50 was 0.9 mg/kg. `CC(C)(C(=O)O)c1ccc(C(O)CCCN2CCC(C(O)(c3ccccc3)c3ccccc3)CC2)cc1` (racemic) [FEXOFENADINE] gave an ED50 of 0.08 mg/kg. `CC(C)(C)c1ccc(C(O)CCCN2CCC(C(O)(c3ccccc3)c3ccccc3)CC2)cc1` (racemic) [TERFENADINE] gave an ED50 of 0.8 mg/kg.

What follows are compounds tested on Cavia porcellus (assay: Cardiovascular toxicity in Hartley guinea pig assessed as QTc prolongation at 50 mg/kg, iv after 30 mins by ECG). Settings: in vivo, 0.5 h.
Format: organism-based
Parameters: dose 50 mg/kg, route intravenous
For `O=C(O)c1ccc(CCCCN2CCC(C(O)(c3ccccc3)c3ccccc3)CC2)cc1`, the MED was over 50 mg/kg.

Each compound was assayed against Histamine H1 receptor (Homo sapiens, UniProt P35367) (assay: Displacement of [3H]pyrilamine from human recombinant histamine H1 receptor expressed in CHO cell by Betaplate scintillation counting). Settings: cho.
Sequence of Histamine H1 receptor (P35367 whole entry): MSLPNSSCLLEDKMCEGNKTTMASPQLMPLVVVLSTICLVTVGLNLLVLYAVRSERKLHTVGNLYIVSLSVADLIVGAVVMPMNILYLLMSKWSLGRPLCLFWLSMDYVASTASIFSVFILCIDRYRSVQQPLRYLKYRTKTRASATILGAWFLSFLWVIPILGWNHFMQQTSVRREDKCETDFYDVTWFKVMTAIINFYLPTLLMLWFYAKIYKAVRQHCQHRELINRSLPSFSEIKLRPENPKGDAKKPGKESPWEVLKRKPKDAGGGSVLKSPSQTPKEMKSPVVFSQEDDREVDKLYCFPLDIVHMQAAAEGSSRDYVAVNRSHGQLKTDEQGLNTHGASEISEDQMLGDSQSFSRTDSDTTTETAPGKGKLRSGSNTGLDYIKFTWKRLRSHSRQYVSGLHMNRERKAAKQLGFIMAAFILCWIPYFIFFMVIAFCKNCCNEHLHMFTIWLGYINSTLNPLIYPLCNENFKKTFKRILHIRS
Format: cell-based
`Cc1ccc(CCCCN2CCC(CO)CC2)cc1` was tested, and the Ki was “Not Active”. For `Cc1ccc(CCCCC2CCC(C(O)(c3ccccc3)c3ccccc3)CC2)cc1` (stereo not given), the Ki was “Not Active”. In the case of `Cc1ccc(CCCC(=O)N2CCC(C(O)(c3ccccc3)c3ccccc3)CC2)cc1`, the Ki is reported as “Not Active”.

Same assay, conditions: read-out: Ki
For `COC(=O)c1ccc(CCCCN2CCC(C(O)(c3ccccc3)c3ccccc3)CC2)cc1`, the Ki was 20 nM. Work on `O=C(O)c1ccc(CCCCN2CCC(C(O)(c3ccccc3)c3ccccc3)CC2)cc1` yielded a Ki of 203 nM. In the case of `Cc1ccc(CCCN2CCC(C(O)(c3ccccc3)c3ccccc3)CC2)cc1`, the Ki is reported as 155 nM. Compound `Cc1ccc(CCCCN2CCCCC2)cc1` has a Ki of 3200 nM. In the case of `CC1CCC(CCCCN2CCC(C(O)(c3ccccc3)c3ccccc3)CC2)CC1` (stereo not given), the Ki is reported as 61 nM. `Cc1ccc(CCCCN2CCC(C(O)(c3ccccc3)c3ccccc3)CC2)cc1` gave a Ki of 39 nM. Work on `Cc1ccc(CN2CCC(C(O)(c3ccccc3)c3ccccc3)CC2)cc1` yielded a Ki of 16 nM. `Cc1ccc(CCN2CCC(C(O)(c3ccccc3)c3ccccc3)CC2)cc1` showed a Ki of 64 nM. Work on `Cc1ccc(CCCCN2CCC(C(O)c3ccccc3)CC2)cc1` (stereo not given) yielded a Ki of 121 nM. In the case of `OC(c1ccccc1)(c1ccccc1)C1CCNCC1` [AZACYCLONOL], the Ki is reported as 659 nM.

What follows are compounds tested against T1, Voltage-gated inwardly rectifying potassium channel KCNH2 (assay: Inhibition of human ERG in L929 cells by whole cell patch-clamp assay). Settings: not given.
Compound `O=C(O)c1ccc(CCCCN2CCC(C(O)(c3ccccc3)c3ccccc3)CC2)cc1` has an IC50 of 11000 nM.

Each compound was assayed on Cavia porcellus (assay: Cardiovascular toxicity in iv dosed Hartley guinea pig QTc prolongation after 30 mins by ECG). Settings: in vivo, 0.5 h.
Format: organism-based
Method in brief: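 Guinea pig in vivo QTc test; potency is reported as the minimum effective dose (MED) in mg/kg.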
With `O=C(O)c1ccc(CCCCN2CCC(C(O)(c3ccccc3)c3ccccc3)CC2)cc1` the MED was “Not Active”. For `Cc1ccc(CCCCN2CCC(C(O)(c3ccccc3)c3ccccc3)CC2)cc1`, the MED was 0.1 mg/kg. With `CC(C)(C(=O)O)c1ccc(C(O)CCCN2CCC(C(O)(c3ccccc3)c3ccccc3)CC2)cc1` (racemic) [FEXOFENADINE] the MED was “Not Active”. `CC(C)(C)c1ccc(C(O)CCCN2CCC(C(O)(c3ccccc3)c3ccccc3)CC2)cc1` (racemic) [TERFENADINE] gave an MED of 0.03 mg/kg.
